Sampled rows, rich in hits. Any-hit rate of the full collection: about 3.4%.
TAAR1 agonist – agonists of human TAAR1. Q96RJ0. CHO RD-HGA16 TAAR1, Fluo-8 calcium fluorescence; vehicle wells 0%, saturating PEA agonist 100%. activation, % at 3 µM. 360,000 compounds, 0.99% hits;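 active = activation above the mean activation of all test compounds in the run plus 3 SD, cut at about 38% in these data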
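Test system: RD-HGA16 (CHO) cells co-expressing Gα16 and hTAAR1; dosing: one-point dosing at 3 µM (nominal); timing: 17-24 h seeding, 75 min 37 °C dye, 30 min RT; signal: kinetic Fluo-8 calcium fluorescence; read-out basis: % activation relative to PEA EC100 response; controls: DMSO and PEA EC100; replicates: n 1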
TRPML3 ag – agonists of human TRPML3 channel; Q8TDD5; HEK293 TRPML3-YFP, Fluo-8 calcium fluorescence; 100% = the carbachol control signal; activation, % at 3 µM; 220,000 compounds, 0.29% hits;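 active = activation above its plate's cutoff, the mean activation of the plate's test wells plus 3 SD, cut at about 12% in these data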;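 also: 0% = DMSO only wells and 100% = carbachol wells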
Target sequence (Q8TDD5 whole entry, looked up): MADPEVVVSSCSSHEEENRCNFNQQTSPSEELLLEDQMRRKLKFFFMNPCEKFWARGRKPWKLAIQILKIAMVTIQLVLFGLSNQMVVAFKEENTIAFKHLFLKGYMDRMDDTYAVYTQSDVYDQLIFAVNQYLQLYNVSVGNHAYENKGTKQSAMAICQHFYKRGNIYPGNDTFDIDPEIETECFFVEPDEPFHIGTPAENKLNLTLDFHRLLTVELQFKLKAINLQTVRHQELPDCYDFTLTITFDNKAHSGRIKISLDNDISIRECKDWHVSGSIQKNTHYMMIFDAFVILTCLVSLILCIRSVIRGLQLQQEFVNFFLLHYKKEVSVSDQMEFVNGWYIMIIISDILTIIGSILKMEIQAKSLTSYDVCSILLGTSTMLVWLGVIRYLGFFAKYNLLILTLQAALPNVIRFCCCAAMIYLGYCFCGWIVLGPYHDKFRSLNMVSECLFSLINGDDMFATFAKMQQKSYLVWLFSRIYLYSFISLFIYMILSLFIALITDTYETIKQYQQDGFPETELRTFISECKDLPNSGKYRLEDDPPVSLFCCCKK
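Test system – HEK293 line with stable expression of human TRPML3-YFP channel · Control set – carbachol 87 µM final as high control (100%), DMSO as low control (0%) · Signal – Fluo-8 calcium dye fluorescence, ex 470-495, em 515-575 nm · Incubation – 1-h 37 °C dye load, 5-s basal, 120-s post-compound reads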
GPR7 antagonist – human neuropeptides B/W receptor 1 antagonism; P48145; GPR7-expressing cells, fluorescence antagonist assay; inhibition, % at 4.4 µM; 290,000 compounds, 1.1% hits; in the data active = inhibition above about 16%, passing the limit was not always enough;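 also: cells stimulated with the agonist NPW; 0% = agonist with vehicle and 100% = vehicle without agonist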
TAAR1 antag – human TAAR1 antagonism; Q96RJ0; CHO RD-HGA16 TAAR1, Fluo-8 calcium fluorescence, antagonist; 360,000 compounds, 1.5% hits; inhibition, % at 3 µM; AID 624466;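 active = inhibition above a per-plate cutoff, the mean inhibition of test compounds on that plate plus 3 SD, cut at about 49% in these data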;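 also: 0% = DMSO plus EC80 beta-PEA response and 100% = DMSO alone without agonist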
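Material: RD-HGA16 CHO cells with stable hTAAR1 and Gα16; Dosing: single nominal final test compound concentration of 3 µM; Schedule: seeding 17-24 h prior, 75-min 37 °C, 30-min RT dye loading; Detection: kinetic Fluo-8 calcium fluorescence measurement; Measure: % inhibition from peak post-agonist over basal fluorescence ratio; Benchmarks: vehicle and agonist controls.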
zfTRPN1 agonist – zebrafish TRPN1 (NompC) channel agonism; HEK293 zebrafish TRPN1-YFP, Fluo-8 calcium fluorescence; 100% = response to 87 µM carbachol; activation, % at 3 µM; 220,000 compounds, 0.18% hits;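 active = activation above its plate's cutoff, the mean activation of test wells on that plate plus 3 SD, cut at about 19% in these data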;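 also: 0% = DMSO alone and 100% = 87 µM carbachol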
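System: zebrafish TRPN1-YFP in HEK293 cells / Dosing: 3 µM single point / Timing: dye loading 1 h at 37 °C, then 30 min room temperature / Signal: Fluo-8 calcium fluorescence, excitation 470-495 nm, emission 515-575 nm / Read-out basis: percent activation from peak over basal fluorescence ratio, control-normalized / Control set: high carbachol 87 µM, low DMSO alone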
LANA-H2A inh – blocks KSHV LANA binding to histone H2A/H2B. cell-free LANA-H2A/H2B peptide, fluorescence polarization. inhibition, % (no concentration beside the values). 320,000 compounds, 0.6% hits. AID 2629; in the data active = inhibition mostly above about 10%, no sharp cut-off; inactive = mostly below about 6.7%
* hit, by the source's call; . = no result shown; ! = a repeat was not active.

SMILES	TAAR1 agonist	TRPML3 ag	GPR7 antagonist	TAAR1 antag	zfTRPN1 agonist	LANA-H2A inh
COc1cc(CN2CCCCCC2)cc([N+](=O)[O-])c1O	0.3	.	-15.8	-5.0	.	1.2
O=C1C(F)=CC(COC(c2ccccc2)(c2ccccc2)c2ccccc2)OC1n1cc(F)c(=O)[nH]c1=O (stereo not given)	8.8	.	.	54.3*	.	.
CN1CCN(C(=S)c2cn(CCOc3ccccc3F)c3ccccc23)CC1	4.5	1.5	10.5	-1.7	1.3	-4.6
COC(=O)C1=C(C)N(C)C(=NCc2ccc3c(c2)OCO3)NC1c1cccc(Cl)c1 (stereo not given)	3.7	.	.	2.7	.	.
COc1ccc(NC(=O)CN(C)C(=O)/C=C/c2ccc(S(=O)(=O)N3CCCCCC3)cc2)cc1	-0.5	.	.	21.4	.	110.3*
O=C(CNC(=O)OCc1ccccc1)NC1CCCCCC1	4.5	0.6	6.5	19.8	0.8	17.3*
CCc1oc2ccccc2c1C(=O)c1cc(Br)c(O)c(Br)c1	0.5	1.6	-10.5	15.0	3.5	22.0*!
COc1cc(OC)c(NC(=O)c2ccccc2F)cc1Cl	2.8	0.1	-0.8	2.6	-1.4	1.0
COc1ccccc1OCCNC(=O)CN(c1cccc(C)c1)S(=O)(=O)c1ccccc1	5.3	.	-18.1	49.3*	.	0.8
CC(=O)C1=C(C)N(Cc2ccc(F)cc2)C(=S)NC1c1ccccc1 (stereo not given)	-0.8	.	.	36.7	.	.
COc1ccc2c(c1)[C@]1(C(=O)N2C)C2=C(CCCC2=O)Oc2cc(C)oc(=O)c21	0.2	.	.	-5.0	.	.
COC(=O)c1sc(-c2ccc(C(C)(C)C)cc2)cc1NC(=O)CSCC(=O)O	5.1	1.1	-4.0	49.0*	0.8	-2.3
O=C(NC(CO)C(O)c1ccc([N+](=O)[O-])cc1)C(Cl)Cl (stereo not given)	0.6	0.4	19.8	-9.7	0.6	-9.9
CCOc1ccc2nc(SCCNS(=O)(=O)c3ccccc3)sc2c1	7.4	-0.5	-9.4	60.1*	-2.8	-1.8
Cc1ccc(C(=O)NNC(=S)NC(=O)c2ccc(Cl)cc2)cc1	146.4*	83.0*	12.6	108.4*	142.8*	4.2
COc1ccc(-c2nc(N)ncc2-c2ccccc2OC)c(O)c1	4.3	.	-11.6	-13.2	.	-1.1
COCCN(CC(=O)Nc1cccc(C)c1C)C(=O)c1cc(-c2cccs2)nn1-c1ccccc1	18.1	.	.	50.6*	.	6.3
O=C(CCc1nc(-c2ccccc2)no1)NCc1ccccc1CN1CCOCC1	3.4	.	.	-6.1	.	26.5*
c1cncc(CNc2c3c(nc4nnnn24)CCCC3)c1	5.5	0.9	-8.2	-3.0	0.8	18.3*
COc1ccc(C2NCCc3c2[nH]c2ccccc32)cc1COc1ccc(F)cc1 (stereo not given)	48.8*	0.6	46.4*	33.9	3.5	2.9
CC(=O)c1cccc(NC(=O)C2CCCN(S(=O)(=O)c3cccc4cccnc34)C2)c1 (stereo not given)	8.4	-0.1	-13.4	51.8*	-0.3	5.3
CC(=O)NC(c1cccc(F)c1)c1nc(-c2cc3ccccc3o2)cs1 (stereo not given)	3.2	.	.	-32.5	.	.
COc1ccc(/C=N/NC(=S)NCCc2ccccc2)cc1	2.7	.	-13.1	-5.8	.	-6.7
OCc1ccccc1CNCc1ccccc1	7.3	-0.2	0.7	-0.3	0.3	2.5
Cc1ccc(S(=O)(=O)NC(CC(C)C)C(=O)N2CCN(C/C=C/c3ccccc3)CC2)cc1 (stereo not given)	-0.4	.	.	6.4	.	-1.5
CCN(CC)C1=C(Cl)C(=O)C(Cl)C12OCCO2 (stereo not given)	1.0	0.6	-11.8	0.3	2.7	12.4*
O=C1c2ccccc2C(=O)N1CSc1nnc2c3ccccc3n(CCc3ccccc3)c2n1	.	1.3	-2.3	.	-1.0	4.0
